{"source": "paper PMC5884119", "about": "(Journal of medicinal chemistry, 2017)", "key": {"[1]": {"tested_on": "ovarian cancer cells (C13)", "assay": "Cytotoxicity toward ovarian cancer cells", "type": "cell-based"}, "[2]": {"tested_on": "panel of Gram-positive and Gram-negative bacteria", "assay": "Antimicrobial activity against the whole panel", "type": "cell-based", "conditions": "for MIC: read-out: MICs across the tested strains; for antimicrobial activity against the tested strains (in words): statement in text over the panel of strains"}, "MRSA [3]": {"tested_on": "MRSA", "assay": "Fluorescence microscopy", "type": "cell-based, Staphylococcus aureus"}, "E. coli [4]": {"tested_on": "E. coli", "assay": "Fluorescence microscopy", "type": "cell-based, Escherichia coli", "procedure,_shortened": "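Test compound at 5 µg/mL applied to E. coli for 2 h, with untreated cells as controls. Cells stained with DAPI or with propidium iodide, a membrane-impermeant DNA intercalator that fluoresces red only when membranes are disrupted. Membrane damage assessed by fluorescence microscopy.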"}, "MRSA [5]": {"tested_on": "MRSA", "assay": "Time-kill study, MRSA", "type": "cell-based, Staphylococcus aureus"}, "E. coli [6]": {"tested_on": "E. coli", "assay": "Time-kill study, E. coli", "type": "cell-based, Escherichia coli"}, "MRSA [7]": {"tested_on": "MRSA", "assay": "Drug resistance study", "type": "cell-based, Staphylococcus aureus", "conditions": "incubated at half of MIC overnight, after 14 passages"}, "[8]": {"tested_on": "MRSA-induced lung inflammation", "assay": "Rat MRSA pneumonia model, lung pathology", "type": "in vivo", "procedure,_shortened": "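Rats (n = 6 per group) inoculated intratracheally with 100 µL MRSA suspension. After 24 h (day 0), test compound 10 mg/kg given by intravenous tail-vein injection. Lung bacterial counts taken on days 3 and 5. Lung inflammation assessed by hematoxylin and eosin staining of lung tissue.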"}, "[9]": {"tested_on": "P. aeruginosa (ATCC 27853)", "assay": "MIC against P. aeruginosa", "type": "cell-based, Pseudomonas aeruginosa"}, "Hemolytic activity": {"assay": "Hemolytic activity", "type": "cell-based"}, "Pseudomonas aeruginosa": {"tested_on": "Pseudomonas aeruginosa", "conditions": "cited from earlier work"}, "[10]": {"conditions": "even at 100 µg/mL, same experiment (Figure S2)"}}, "data": [{"smiles": "CCCCCCCCCCCC(=O)N[C@@H](CCCCN)CN1CC(=O)N(c2cccc(Cl)c2)C1=O", "note": "[Compound 22, (S)-N-(6-Amino-1-(3-(3-chlorophenyl)-2,4-dioxoimidazolidin-1-yl)hexan-2-yl)dodecanamide]", "values": [{"measurement": "IC50", "setting": "[1]", "value": 90, "unit": "µg/mL"}, {"measurement": "MIC", "setting": "[2]", "value": "< 1", "unit": "µg/mL"}, {"measurement": "membrane damage (DAPI and PI staining)", "setting": "MRSA [3]; MRSA, 5 µg/mL, 2 h", "value": "damaged"}, {"measurement": "membrane damage (DAPI and PI staining)", "setting": "E. coli [4]; E. coli, 5 µg/mL, 2 h", "value": "damaged"}, {"measurement": "time to complete eradication", "setting": "MRSA [5]; 2.0 µg/mL (4× MIC)", "value": 60, "unit": "min"}, {"measurement": "time to complete eradication", "setting": "MRSA [5]; 25 µg/mL", "value": 10, "unit": "min"}, {"measurement": "time to complete eradication", "setting": "E. coli [6]; 4.0 µg/mL (4× MIC)", "value": 60, "unit": "min"}, {"measurement": "time to complete eradication", "setting": "E. coli [6]; 25 µg/mL", "value": 30, "unit": "min"}, {"measurement": "time to complete eradication", "setting": "E. coli [6]; 50 µg/mL", "value": 30, "unit": "min"}, {"measurement": "MIC after serial passage (resistance development)", "setting": "MRSA [7]", "value": "remained virtually unchanged"}, {"measurement": "lung inflammation (H&E staining)", "setting": "[8]; day 3", "value": "only mild inflammation was observed"}, {"measurement": "lung inflammation (H&E staining)", "setting": "[8]; day 5", "value": "virtually matched normal conditions"}]}, {"smiles": "CCCCCCCCCCCCCCCC(=O)N[C@@H](CCCCN)CN1CC(=O)N(CC)C1=O", "note": "[Compound 4, (S)-N-(6-Amino-1-(3-ethyl-2,4-dioxoimidazolidin-1-yl)hexan-2-yl)palmitamide]", "values": [{"measurement": "activity toward P. aeruginosa (in words)", "setting": "[9]", "value": "abolished"}]}, {"smiles": "CCCCCCCCCC(=O)N[C@@H](CCCCN)CN1CC(=O)N(C2CCCCC2)C1=O", "note": "[Compound 9, (S)-N-(6-Amino-1-(3-cyclohexyl-2,4-dioxoimidazolidin-1-yl)-hexan-2-yl)decanamide]", "values": [{"measurement": "antimicrobial activity against the tested strains (in words)", "setting": "[2]", "value": "starts to show activity toward a few bacterial strains"}]}, {"smiles": "CCCCCCCCCC(=O)N[C@@H](CCCCN)CN1CC(=O)N(CCCC)C1=O", "note": "[Compound 5, (S)-N-(6-Amino-1-(3-butyl-2,4-dioxoimidazolidin-1-yl)hexan-2-yl)decanamide]", "values": [{"measurement": "antimicrobial activity against the tested strains (in words)", "setting": "[2]", "value": "does not have any antimicrobial activity"}]}, {"smiles": "CCCCCCCCCC(=O)N[C@@H](CCCCN)CN1CC(=O)N(C23CC4CC(CC(C4)C2)C3)C1=O", "note": "[Compound 13, N-((S)-1-(3-((3R,5R,7R)-Adamantan-1-yl)-2,4-dioxoimidazolidin-1-yl)-6-aminohexan-2-yl)decanamide]", "values": [{"measurement": "HC50", "setting": "Hemolytic activity", "value": 125, "unit": "µg/mL"}, {"measurement": "antimicrobial activity against the tested strains (in words)", "setting": "[2]", "value": "decent activity across the panel of bacteria"}]}, {"smiles": "CCCCCCCCCCCC(=O)N[C@@H](Cc1ccccc1)CN1CC(=O)N(c2cccc(Cl)c2)C1=O", "note": "[Compound 25, (S)-N-(1-(3-(3-Chlorophenyl)-2,4-dioxoimidazolidin-1-yl)-3-phenylpropan-2-yl)dodecanamide]", "values": [{"measurement": "antimicrobial activity against the tested strains (in words)", "setting": "[2]", "value": "failed to show any antimicrobial activity"}]}, {"smiles": "CN[C@H](CC(C)C)C(=O)N[C@H]1C(=O)N[C@@H](CC(N)=O)C(=O)N[C@H]2C(=O)N[C@H]3C(=O)N[C@H](C(=O)N[C@H](C(=O)O)c4cc(O)cc(O)c4-c4cc3ccc4O)[C@H](O)c3ccc(c(Cl)c3)Oc3cc2cc(c3O[C@@H]2O[C@H](CO)[C@@H](O)[C@H](O)[C@H]2O[C@H]2C[C@](C)(N)[C@H](O)[C@H](C)O2)Oc2ccc(cc2Cl)[C@H]1O", "note": "[vancomycin, reference compound]", "values": [{"measurement": "lung inflammation (H&E staining)", "setting": "[8]; day not given", "value": "some alleviation of this condition"}]}, {"smiles": "CCCCCCCCCC(=O)N[C@@H](CCCCN)CN1CC(=O)N(CC)C1=O", "note": "[Compound 1, (S)-N-(6-Amino-1-(3-ethyl-2,4-dioxoimidazolidin-1-yl)hexan-2-yl)decanamide]", "values": [{"measurement": "antimicrobial activity against the tested strains (in words)", "setting": "[2]", "value": "did not exhibit any activity"}]}, {"smiles": "O=C1CN(/N=C/c2ccc([N+](=O)[O-])o2)C(=O)N1", "note": "[Compound 26, nitrofurantoin, reference compound]", "values": [{"measurement": "activity toward P. aeruginosa (in words)", "setting": "[9]", "value": "failed to show any activity"}, {"measurement": "MIC", "setting": "[2]", "value": "6.25 to 25", "unit": "µg/mL"}, {"measurement": "membrane-disruption activity", "setting": "MRSA [3]; [10]", "value": "did not show any membrane-disruption activity"}, {"measurement": "membrane-disruption activity", "setting": "E. coli [4]; [10]", "value": "did not show any membrane-disruption activity"}, {"measurement": "not active up to (concentration)", "setting": "Pseudomonas aeruginosa", "value": "> 100", "unit": "µg/mL"}]}]}
